Each structure is given as a SMILES string. In brackets after ≈: the same amount, converted by molar mass. Activity calls are given as the source filed them. No cut-off for these calls is given here.

Experiment [1] concerns Neutrophil. As to the kind of experiment: Antiinflammatory activity in human neutrophils assessed as inhibition of elastase release at 10 ug/mL. The class given is functional, cell-based. An outline of the steps:
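Neutrophils from venous blood of healthy adult volunteers, isolated by dextran sedimentation, Ficoll Hypaque centrifugation and hypotonic erythrocyte lysis, kept in Ca2+-free HBSS pH 7.4 at 4 °C. Cells (6 × 10^5/mL) with MeO-Suc-Ala-Ala-Pro-Val-p-nitroanilide (100 µM), 2 min at 37 °C, drug 5 min, then fMLP (100 nM)/cytochalasin B (0.5 µg/mL). A405 monitored continuously. Percent inhibition, mean ± SEM, n = 4.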

Experiment [2] has as its system Neutrophil. As to the kind of experiment: Antiinflammatory activity in human neutrophils assessed as inhibition of superoxide anion generation at 10 ug/mL. In kind it is functional, cell-based. In a few lines:
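Healthy-volunteer neutrophils (dextran/Ficoll isolation, Ca2+-free HBSS pH 7.4) supplemented with 0.5 mg/mL ferricytochrome c and 1 mM Ca2+. Equilibrated 2 min at 37 °C, drug 5 min, cytochalasin B 1 µg/mL 3 min, then fMLP 100 nM 10 min. SOD-inhibitable ferricytochrome c reduction read at 550 nm with stirring, difference ± SOD (100 U/mL). Percent inhibition, n = 4.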

Experiment [3] in a line: Antiinflammatory activity in human neutrophils assessed as inhibition of fMet-Leu-Phe/Cytochalasin B-induced superoxide anion generation. The class given is functional, cell-based. To be noted: Neutrophil. In a few lines:
(§1)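 Neutrophils isolated from venous blood of healthy adult volunteers (20–28 years) by dextran sedimentation, Ficoll Hypaque centrifugation and hypotonic erythrocyte lysis, >98% viable, held in Ca2+-free HBSS pH 7.4 at 4 °C. Cells given 0.5 mg/mL ferricytochrome c and 1 mM Ca2+, 37 °C 2 min, drug 5 min, cytochalasin B 1 µg/mL 3 min, then fMLP 100 nM 10 min. SOD-inhibitable (100 U/mL) reduction at 550 nm; n = 4.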

Experiment [4] in a line: Antiinflammatory activity in human neutrophils assessed as inhibition of fMet-Leu-Phe/Cytochalasin B-induced elastase release. In kind it is functional, cell-based. To be noted: Neutrophil. In a few lines:
(§2)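 Human volunteer neutrophils (6 × 10^5/mL) prepared by dextran sedimentation, Ficoll Hypaque gradient and hypotonic lysis, kept in Ca2+-free HBSS pH 7.4 at 4 °C. Elastase substrate MeO-Suc-Ala-Ala-Pro-Val-p-nitroanilide 100 µM added; cells equilibrated 2 min at 37 °C, drug 5 min, then fMLP 100 nM/cytochalasin B 0.5 µg/mL stimulation. Absorbance at 405 nm monitored continuously; n = 4.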

A short description of experiment [5]: Antiinflammatory activity in human neutrophils assessed as inhibition of fMet-Leu-Phe/Cytochalasin B-induced elastase release at 10 ug/mL. The class given is functional, cell-based. To be noted: Neutrophil. An outline of the steps:
as §2

Experiment [6] can be described thus: Antiinflammatory activity in human neutrophils assessed as inhibition of fMet-Leu-Phe/Cytochalasin B-induced superoxide anion generation at 10 ug/mL. Conditions: Neutrophil. The class given is functional. In a few lines: as §1

Consider `CC(=O)c1c(O)cc(O)cc1OC/C=C(\C)CCC=C(C)C`, for which the outcome in the experiment with Neutrophil [1] and in the experiment with Neutrophil [2] was Active. A word on the IC50: it is the concentration that gives 50% inhibition. As to `CC(=O)c1c(O)cc(OC/C=C(\C)CCC=C(C)C)c(C(=O)O)c1O`, the half-inhibitory concentration (IC50) in experiment [3] worked out at 6.62 mg/L; in experiment [4], 5.79 mg/L (≈ 16.6 µM).

Usually inhibition stands for how much of the control response was suppressed. As to `CC[C@H](CC[C@@H](C)[C@H]1CC[C@H]2[C@@H]3C(=O)C=C4C[C@@H](O)CC[C@]4(C)[C@H]3CC[C@]12C)C(C)C`, the values for the inhibition at 10 µg/mL in experiment [5] and in experiment [6] were 7.48% and 22.6%, respectively.

Turning to `c1ccc2c(c1)[I+]c1ccccc1-2` [DIPHENYLENEIODONIUM], the IC50 in experiment [3] amounted to 0.52 µM. `CC(C)=CCC/C(C)=C/COc1cc(O)cc(O)c1C(=O)CO`: the half-inhibitory concentration (IC50) in experiment [3] amounted to 0.73 mg/L; in experiment [4], 0.6 mg/L (≈ 1.87 µM). Consider `O=S(=O)(F)Cc1ccccc1` [PHENYLMETHYLSULFONYLFLUORIDE], for which the 50% inhibitory concentration (IC50) in experiment [5] was 35.7 µM. Take `COc1cc(O)c2c(=O)c(OC)c(-c3ccc(OC)c(OC)c3)oc2c1` [RETUSIN]: the IC50 was 1.43 mg/L in experiment [3] and 1.69 mg/L (≈ 4.72 µM) in experiment [4]. In the case of `CC(=O)c1c(O)cc(OC/C=C(\C)CCC=C(C)C)c2c1OC(C)(C)C=C2`, the inhibition at 10 µg/mL is 27.4% in experiment [5] and 21.4% in experiment [6]. For the molecule `COc1cc(O)c2c(=O)c(OC)c(-c3ccc(O)cc3)oc2c1` [KUMATAKENIN], the results for the IC50 in experiment [3] and in experiment [4] were 1.2 mg/L and 0.7 mg/L (≈ 2.23 µM), respectively. With `CC(=O)c1c(OC/C=C(\C)CCC=C(C)C)cc(O)c(C(=O)O)c1O`, the IC50 in experiment [3] came out at 8.02 mg/L. In experiment [5], the inhibition at 10 µg/mL came out at 46.1%. Consider `CC(=O)c1c(O)cc(OC/C=C(\C)CCC=C(C)C)c2c1OC(C)(C)[C@H](O)C2`, for which the inhibition at 10 µg/mL came to 28.7% in experiment [5] and 30.6% in experiment [6]. Regarding `CC(C)=CCC/C(C)=C/COc1cc(O)c(C(=O)CO)c(O)c1`, the results for the IC50 in experiment [3] and in experiment [4] were 3.75 mg/L and 0.91 mg/L (≈ 2.84 µM), respectively.

Regarding `COc1cc(O)c2c(=O)c(OC)c(-c3ccc(O)c(OC)c3)oc2c1` [PACHYPODOL], the half-maximal inhibitory concentration (IC50) came to 1 mg/L in experiment [3] and 0.99 mg/L (≈ 2.88 µM) in experiment [4]. Regarding `CC(=O)c1c(O)cc(OC/C=C(\C)CCC=C(C)C)c2c1OC(C)(CCC=C(C)C)C=C2` (stereo unspecified), the inhibition at 10 µg/mL turned out to be 26.6% in experiment [5] and 23.2% in experiment [6].

Values taken from ChEMBL document CHEMBL1143073, “Benzoic acid derivatives, acetophenones, and anti-inflammatory constituents from Melicope semecarpifolia” (J Nat Prod, 2008).
